Assay [1] addresses T1, Serine/threonine-protein kinase Nek1 (Homo sapiens) (UniProt Q96PY6).
T1 sequence (whole entry): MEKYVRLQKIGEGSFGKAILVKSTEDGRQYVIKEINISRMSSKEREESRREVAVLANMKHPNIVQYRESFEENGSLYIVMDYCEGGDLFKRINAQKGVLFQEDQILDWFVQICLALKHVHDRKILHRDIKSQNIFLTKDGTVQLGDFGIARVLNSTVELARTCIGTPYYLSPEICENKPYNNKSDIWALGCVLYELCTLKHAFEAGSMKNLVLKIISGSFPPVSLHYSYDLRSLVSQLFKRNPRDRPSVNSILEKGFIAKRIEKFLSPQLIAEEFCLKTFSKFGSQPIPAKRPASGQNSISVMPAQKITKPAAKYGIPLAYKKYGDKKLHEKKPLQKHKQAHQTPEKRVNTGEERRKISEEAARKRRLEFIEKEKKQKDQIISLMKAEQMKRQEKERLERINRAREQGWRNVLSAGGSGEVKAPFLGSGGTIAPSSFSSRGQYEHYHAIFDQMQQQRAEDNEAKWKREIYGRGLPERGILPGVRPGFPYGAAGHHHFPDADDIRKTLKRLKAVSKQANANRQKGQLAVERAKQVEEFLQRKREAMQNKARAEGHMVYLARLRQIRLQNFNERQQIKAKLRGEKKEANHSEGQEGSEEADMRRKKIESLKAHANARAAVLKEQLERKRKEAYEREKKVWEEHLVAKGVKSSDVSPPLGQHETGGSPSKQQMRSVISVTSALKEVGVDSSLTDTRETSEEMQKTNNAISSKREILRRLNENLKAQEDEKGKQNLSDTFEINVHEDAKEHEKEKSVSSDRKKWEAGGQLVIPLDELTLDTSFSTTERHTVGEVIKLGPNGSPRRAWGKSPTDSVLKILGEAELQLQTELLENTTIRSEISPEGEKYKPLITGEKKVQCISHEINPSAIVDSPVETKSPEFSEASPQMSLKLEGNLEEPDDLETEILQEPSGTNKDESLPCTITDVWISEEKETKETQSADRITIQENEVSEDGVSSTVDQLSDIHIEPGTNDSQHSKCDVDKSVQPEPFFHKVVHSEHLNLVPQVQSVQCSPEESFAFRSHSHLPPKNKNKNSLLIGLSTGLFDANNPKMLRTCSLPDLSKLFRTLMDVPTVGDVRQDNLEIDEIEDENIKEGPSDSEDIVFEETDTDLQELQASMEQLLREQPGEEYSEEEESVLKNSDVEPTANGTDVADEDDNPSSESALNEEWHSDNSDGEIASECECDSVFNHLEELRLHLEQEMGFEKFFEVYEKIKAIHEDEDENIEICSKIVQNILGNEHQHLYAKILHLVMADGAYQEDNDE
Put plainly: Inhibition of human recombinant NEK1 (1 to 505 residues) assessed as residual activity at 1 uM using RLGRDKYKTLRQIRQ as substrate incubated for 40 mins in presence of [gamma-33P]-ATP by radiometric scintillation counting assay relative to control. The procedure, abridged: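 Eurofins KinaseProfiler radiometric panel, compound at 1 μM, ATP at 10 μM or within 15 μM of apparent Km. For Nek1 (1−505): 8 mM MOPS pH 7.0, 0.2 mM EDTA, 250 μM peptide, 10 mM Mg acetate, [γ-33P]-ATP, 40 min at room temperature. Stopped with 0.5% phosphoric acid, filtermat spotting, scintillation counting. Mean of two independent experiments.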

The target in assay [2] is T2, Serine/threonine-protein kinase Nek1 (Homo sapiens, UniProt Q96PY6).
T2 sequence (Q96PY6 whole entry): T1 sequence (whole entry)
Put plainly: Inhibition of human recombinant NEK1 (1 to 505 residues) using ULight-p70 S6K peptide as substrate incubated for 30 mins by LANCE Ultra TR-FRET assay. A digest of the protocol:
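Recombinant human Nek1 (1−505, 0.02 nM) in 50 mM HEPES pH 7.5, 1 mM EGTA, 10 mM MgCl2, 0.2 mM DTT, 0.01% Tween20, with 50 nM ULight-p70 S6K peptide and 60 μM ATP, 30 min at 22 °C. Stopped with EDTA plus Eu anti-phospho antibody, 1 h signal development. Ten half-log concentrations from 30 μM (10 μM for some) to 1 nM. Mean of two experiments.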
(Time-resolved FRET reads energy transfer from a long-lived donor to a nearby acceptor.)

Assay [3] concerns the target T2, Serine/threonine-protein kinase Nek1. Put plainly: Inhibition of human recombinant NEK1 (1 to 505 residues) using RLGRDKYKTLRQIRQ as substrate incubated for 40 mins in presence of [gamma-33P]-ATP by radiometric scintillation counting assay. A digest of the protocol:
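Eurofins IC50Profiler radiometric assay on recombinant human Nek1 (1−505), ATP at 10 μM or 90 μM (near Km). Nine concentrations at half-log steps from 10 μM to 1 nM, with vehicle controls. IC50 and 95% CI obtained by four-parameter nonlinear regression. Mean of two independent experiments.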

pIC50: −log10 of the molar value. A value given as a limit tells only on which side of the number the result lay.

One may read the pIC50 as the negative decadic logarithm of the IC50, by convention in mol/L. Take `O=S(=O)(N[C@H](CO)Cc1ccccc1)c1ccc(-c2ccnc3[nH]ccc23)cc1`: in assay [1], the Activity was 19%. Further, in assay [2], the pIC50 is 5.72.

For `O=S(=O)(N[C@@H](CO)Cc1ccccc1)c1ccc(-c2ccnc3[nH]ccc23)cc1`, the Activity in assay [1] came out at 16%. The pIC50 in assay [2] was 5.89.

On to `O=C(NCCO)c1ccc(-c2ccnc3[nH]ccc23)cc1`, for which the Activity in assay [1] is 89%. Besides, the pIC50 in assay [2] is 4.54.

In the case of `CCN(CC)CCNS(=O)(=O)c1ccc(-c2ccnc3[nH]ccc23)cc1`, in assay [1], the Activity is 68%. For the same compound, in assay [2], the pIC50 is 5.00.

As to `CN(C)CCNS(=O)(=O)c1ccc(-c2ccnc3[nH]ccc23)cc1`, in assay [1], the Activity was 37%. Moreover, the pIC50 in assay [2] was 5.15; in assay [3] it was 5.37.

As for `O=S(=O)(N[C@H](CO)Cc1ccc(O)cc1)c1ccc(-c2ccnc3[nH]ccc23)cc1`, the Activity in assay [1] worked out at 33%. The pIC50 in assay [2] is 5.70.

For the compound `CC(=O)OCCNS(=O)(=O)c1ccc(-c2ccnc3[nH]ccc23)cc1`, the Activity in assay [1] was 49%. Besides, the pIC50 in assay [2] was 5.06.

For the compound `O=S(=O)(NCCN1CCCCC1)c1ccc(-c2ccnc3[nH]ccc23)cc1`, the Activity in assay [1] stood at 37%. Moreover, the pIC50 in assay [2] was 5.18.

Consider `O=S(=O)(N[C@H](CO)Cc1c[nH]c2ccccc12)c1ccc(-c2ccnc3[nH]ccc23)cc1`, for which the Activity in assay [1] came to 19%. In addition, in assay [2], the pIC50 is 6.00.

Take `O=S(=O)(NCCO)c1ccc(-c2ccnc3[nH]ccc23)cc1`: in assay [1], the Activity was found to be 12%. For the same compound, the figures for the pIC50 in assay [2] and in assay [3] were 5.49 and 5.70, respectively.

For `O=S(=O)(NCCN1CCOCC1)c1ccc(-c2ccnc3[nH]ccc23)cc1`, the Activity in assay [1] is 51%. Moreover, the pIC50 in assay [2] is 4.57.

For the compound `COCCNS(=O)(=O)c1ccc(-c2ccnc3[nH]ccc23)cc1`, the Activity in assay [1] amounted to 44%. Besides, the pIC50 in assay [2] is < 4.52.

In the case of `CN(CCO)S(=O)(=O)c1ccc(-c2ccnc3[nH]ccc23)cc1`, the Activity in assay [1] turned out to be 46%. For the same compound, the pIC50 in assay [2] is 5.57.

Consider `O=S(=O)(N[C@@H](CO)Cc1ccc(O)cc1)c1ccc(-c2ccnc3[nH]ccc23)cc1`, for which the Activity in assay [1] was 25%. Further, the negative-log IC50 (pIC50) in assay [2] was 5.80.

Consider `CN1CCN(S(=O)(=O)c2ccc(-c3ccnc4[nH]ccc34)cc2)CC1`, for which the Activity in assay [1] turned out to be 45%. In assay [2], the negative logarithm of the IC50 (pIC50) is < 5.00.

For the compound `O=C(O)[C@H](Cc1ccccc1)NS(=O)(=O)c1ccc(-c2ccnc3[nH]ccc23)cc1`, the Activity in assay [1] is 94%.

With `CC(C)(C)OC(=O)NCCNS(=O)(=O)c1ccc(-c2ccnc3[nH]ccc23)cc1`, the Activity in assay [1] stood at 49%.

Consider `CC(C)(O)CNS(=O)(=O)c1ccc(-c2ccnc3[nH]ccc23)cc1`, for which the Activity in assay [1] amounted to 32%. Besides, in assay [2], the negative-log IC50 (pIC50) is 5.24.

For the origin of these results see ChEMBL document CHEMBL5154713, “Illuminating a Dark Kinase: Structure-Guided Design, Synthesis, and Evaluation of a Potent Nek1 Inhibitor and Its Effects on the Embryonic Zebrafish Pronephros” (J Med Chem, 2022).
